Variants at the floor of the assay were thinned out.
B1: tRNA (parent)
chain: GUUCCGUUGGCGUAAUGGUAACGCGUCUCCCUCCUAAGGAGAAGACUGCGGGUUCGAGUCCCGUACGGAACG

Variants of: B1
Test: yeast fitness relative to wild type (ratio to wild type); higher = fitter; tRNA-Arg(CCU), competitive growth, 37 C, YPD
Summary of the method: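 Start and end populations of a pooled competition were compared by 100-nucleotide paired-end sequencing of gene amplicons. The Saccharomyces cerevisiae strains carried tRNA-Arg(CCU) gene variants at the native genomic locus, synthesised with a 3% per-site mutation rate at 69 sites, and competed in YPD at 37°C for 24 hours in six parallel replicates. Darwinian fitness relative to wild type was based on the change in genotype frequencies. Genotypes required ≥ 100 starting reads, and estimates < 0.5 were set to 0.5.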

Row | Variant | yeast fitness
1 | U2A G68C | 0.671
2 | U2A C4A C5G A36G | 0.524
3 | U2C G51U U54A A70U | ≤ 0.5
4 | U2A A21C C29U A57C | 0.583
5 | U2C G58C | 1.05
6 | U2C A20C C27U | 0.838
7 | U2A C30A G52A A65U | ≤ 0.5
8 | U2C C49U G56C | ≤ 0.5
9 | U2C C31G C55U G63A | ≤ 0.5
10 | U2A U8G C33A G38A | ≤ 0.5
11 | U2A U7A A15U | ≤ 0.5
12 | U2G A21C C22G A45U G63C | ≤ 0.5
13 | U2C G67C | 0.741
14 | U2A C29G G58A | ≤ 0.5
15 | U2C C46U U64A | 0.688
16 | U2C U13C C27A C61U | ≤ 0.5
17 | U2A C5U A69C | 0.687
18 | U2C U35A | 0.62
19 | U2C A21G C33G | ≤ 0.5
20 | U2A G12A G17A A20G A21C C29A A69U | ≤ 0.5
21 | U2G A14U A21C A36C C49A A65G C66G | ≤ 0.5
22 | U2A C5A G12A | 0.526
23 | U2A C24G | 0.643
24 | U2C A20G U47A U53A C62U C66U | ≤ 0.5

Row | Variant | yeast fitness
25 | U2C U7G A15G A45U G50A A57C | ≤ 0.5
26 | U2C G23C G51C | ≤ 0.5
27 | U2C G6C A21C C66U | ≤ 0.5
28 | U2C A20U A40U | 0.52
29 | U2C C11A C22G | 0.602
30 | U2C U26C C46U | 0.683
31 | U2C G39C | 0.774
32 | U2C A40U A42C C66U | ≤ 0.5
33 | U2C C11A C22G U53G | ≤ 0.5
34 | U2G C5G C34G C49G | 0.505
35 | U2C G6C A65U G67A | ≤ 0.5
36 | U2C A45U C62U G63C | ≤ 0.5
37 | U2A C30A C49U C61G | ≤ 0.5
38 | U2C C31G G58A G67U | ≤ 0.5
39 | U2A U35C G38C U47G | ≤ 0.5
40 | U2C U3A C24A C27U G56C C66U | 0.562
41 | U2C A43C | 0.874
42 | U2A A36G A45C G68C | ≤ 0.5
43 | U2A G25A G68A | 0.64
44 | U2A G50A | 0.858
45 | U2A C4U A57U | ≤ 0.5
46 | U2C G23C C31G C33U A42G G52C G58C | ≤ 0.5
47 | U2C U3C C34A G44C C46U G51A | ≤ 0.5
48 | U2A A14C C34A C49U C55U A69C | ≤ 0.5

Row | Variant | yeast fitness
49 | U2A C5G G25A C66U | 0.532
50 | U2C A21G | 0.975
51 | U2C A21C | 0.775
52 | U2C A37G A70C | 0.561
53 | U2C U7G A40C G51A G67A | ≤ 0.5
54 | U2C G9A C31A C49A U59A C61G | ≤ 0.5
55 | U2A U16G | 1.03
56 | U2A U47G | 0.583
57 | U2C U26G A70U | 0.703
58 | U2G A42C U47A G63C A69C | 0.558
59 | U2G C4U G23C | 0.567
60 | U2A U8A C24U | ≤ 0.5
61 | U2C G50C | 0.733
62 | U2C G50U | 0.825
63 | U2C C66A | 0.611
64 | U2A A21C C29U G56C | ≤ 0.5
65 | U2A U3A U26A G51A | ≤ 0.5
66 | U2A G12A C30A A43U A57G C60A G67A | ≤ 0.5
67 | U2A A40U | 0.796
68 | U2C G12C A40C G67A | ≤ 0.5
69 | U2A C33G | 0.714
70 | U2C C5U | 0.98
71 | U2C C5G | 0.738
72 | U2C C27G U28A A43U A70G | ≤ 0.5

Row | Variant | yeast fitness
73 | U2A U19A G44A | 0.544
74 | U2C C31A G50C A70G | ≤ 0.5
75 | U2A C4A C5G A36G G67A | ≤ 0.5
76 | U2A C24U C30U C33G A36C A37C A42C A65U | ≤ 0.5
77 | U2C G52C U59G | ≤ 0.5
78 | U2C U53C C61G | ≤ 0.5
79 | U2A C31A A57G | 0.555
80 | U2G A21U A36U A45U A65U A70U | ≤ 0.5
81 | U2C A14G A36C U47A C61A | ≤ 0.5
82 | U2A C5U A20U G38A | 0.56
83 | U2C C29U C46G G51A G52C | 0.557
84 | U2C C46G A65C | 0.678
85 | U2G C5A A43U C55U G68A | ≤ 0.5
86 | U2C C29G G39C C55A | ≤ 0.5
87 | U2A U8A C11G C30G G48A | ≤ 0.5
88 | U2C G17C G23C G25C U35A A42U C66U | ≤ 0.5
89 | U2C C33U A69U | ≤ 0.5
90 | U2A G6A U7C A15C C29G C33U G68U | ≤ 0.5
91 | U2A A57G | 0.897
92 | U2G C4A C22U U28G A42U C49A | ≤ 0.5
93 | U2A C60G | 0.666
94 | U2C A70C | 0.972
95 | U2C U3C U19A | 0.629
96 | U2C G6C A42G A65U G67A | ≤ 0.5

Row | Variant | yeast fitness
97 | U2C U47A C62U | 0.531
98 | U2A G17C A70U | 0.572
99 | U2G C5A C55U C61A | ≤ 0.5
100 | U2C C4A C34A A43G G52C C61A | ≤ 0.5
101 | U2C A14G U28A | 0.534
102 | U2G A57U G67C | ≤ 0.5
103 | U2C G48C | 1.11
104 | U2A U8C G12A A42U | ≤ 0.5
105 | U2A C22A A40C C46G U59A C60U C61G | ≤ 0.5
106 | U2A G48C | 0.92
107 | U2A U3G C29G C30G C46G A70G | ≤ 0.5
108 | U2C C11A A69U | ≤ 0.5
109 | U2A C5G A40G A45C | ≤ 0.5
110 | U2A C11U G18C C31U A42G C62U | ≤ 0.5
111 | U2C U47A C55G | ≤ 0.5
112 | U2A C62U | 0.899
113 | U2C C22G C31U A36U C49U | 0.649
114 | U2A U13G A40C G41C A57G G63C A65U | ≤ 0.5
115 | U2C G51U G58C | 0.548
116 | U2C A42U C62U | 0.571
117 | U2C A14G G18A A70C | ≤ 0.5
118 | U2A G6A C11G C49U U54C G58C | ≤ 0.5
119 | U2G A21C C22U C60G | ≤ 0.5
120 | U2C U19A U26C A45C G52C A70G | ≤ 0.5

Row | Variant | yeast fitness
121 | U2A C61U A70C | 0.585
122 | U2C C11G | 0.617
123 | U2G C4G C11A | ≤ 0.5
124 | U2A A43C | 0.893
125 | U2G A15G U26C C34U | 0.611
126 | U2A A57U A65U | ≤ 0.5
127 | U2A U3G C11A U16C C22G A57C | ≤ 0.5
128 | U2C C27G C46U | 0.705
129 | U2G A14C A65C | ≤ 0.5
130 | U2A U8A U47A A69U | ≤ 0.5
131 | U2A C24G A70U | ≤ 0.5
132 | U2C C46U | 0.959
133 | U2G A45C | 0.766
134 | U2C C49A | 0.685
135 | U2A A21G C33U G51C | ≤ 0.5
136 | U2A C31A U47C A69U | ≤ 0.5
137 | U2A U13C G38A | ≤ 0.5
138 | U2A A15G A45U G48A C66G | ≤ 0.5
139 | U2G A15C G17C C22G C24A C31A G67C | 0.579
140 | U2C C61U | 0.931
141 | U2A G44A C66U | 0.588
142 | U2G A36U A45U U53A | ≤ 0.5
143 | U2A G9C U13A A15G C33A A37U G50C C61U A69U | ≤ 0.5
144 | U2A C4U U8G C22G U47A A70C | ≤ 0.5

Row | Variant | yeast fitness
145 | U2A G23A C29G A70U | 0.541
146 | U2C C5G A14G | 0.559
147 | U2A U13C A20G A21C C34U A36G | ≤ 0.5
148 | U2C C27U C31U U32G C55A G63A | 0.645
149 | U2C C4U C30A | 0.716
150 | U2C A15G C61U | ≤ 0.5
151 | U2A U16G C49G | 0.705
152 | U2G A15U A20C U26A C30G U35A G38C U64A | ≤ 0.5
153 | U2A C49A C61G | 0.505
154 | U2A G23A | 0.867
155 | U2C U16C C46G C62G | ≤ 0.5
156 | U2A C29A A45U U59C | 0.575
157 | U2A G9A U13A | 0.645
158 | U2C U7C U19C C34U G52A U59A | ≤ 0.5
159 | U2A G6C G68C | ≤ 0.5
160 | U2G A14G C27G G52C | ≤ 0.5
161 | U2A C22U A40C G58C C66U | ≤ 0.5
162 | U2A C11U G17A C29G C31G A37C C66A | ≤ 0.5
163 | U2C C31G G56A | 0.687
164 | U2A C27A C49G A57U C66U | 0.639
165 | U2C C4U C34A G58A | ≤ 0.5
166 | U2A U32C A36G | 0.736
167 | U2C A14G C29A C33G | 0.565
